Measurements: ChEMBL document CHEMBL1275352, “Selection of evodiamine as a novel topoisomerase I inhibitor by structure-based virtual screening and hit optimization of evodiamine derivatives as antitumor agents” (J Med Chem, 2010)
Activity calls are given as the source filed them. The calls are words filed in the database; no cut-off is given here.

Tests used:
[1] = molecular target: T1, DNA topoisomerase 1 (Homo sapiens) (UniProt P11387); experiment: Inhibition of DNA topoisomerase 1-mediated supercoiled Escherichia coli pBR322 DNA relaxation at 10 uM by UV transilluminator analysis
T1 sequence (whole entry): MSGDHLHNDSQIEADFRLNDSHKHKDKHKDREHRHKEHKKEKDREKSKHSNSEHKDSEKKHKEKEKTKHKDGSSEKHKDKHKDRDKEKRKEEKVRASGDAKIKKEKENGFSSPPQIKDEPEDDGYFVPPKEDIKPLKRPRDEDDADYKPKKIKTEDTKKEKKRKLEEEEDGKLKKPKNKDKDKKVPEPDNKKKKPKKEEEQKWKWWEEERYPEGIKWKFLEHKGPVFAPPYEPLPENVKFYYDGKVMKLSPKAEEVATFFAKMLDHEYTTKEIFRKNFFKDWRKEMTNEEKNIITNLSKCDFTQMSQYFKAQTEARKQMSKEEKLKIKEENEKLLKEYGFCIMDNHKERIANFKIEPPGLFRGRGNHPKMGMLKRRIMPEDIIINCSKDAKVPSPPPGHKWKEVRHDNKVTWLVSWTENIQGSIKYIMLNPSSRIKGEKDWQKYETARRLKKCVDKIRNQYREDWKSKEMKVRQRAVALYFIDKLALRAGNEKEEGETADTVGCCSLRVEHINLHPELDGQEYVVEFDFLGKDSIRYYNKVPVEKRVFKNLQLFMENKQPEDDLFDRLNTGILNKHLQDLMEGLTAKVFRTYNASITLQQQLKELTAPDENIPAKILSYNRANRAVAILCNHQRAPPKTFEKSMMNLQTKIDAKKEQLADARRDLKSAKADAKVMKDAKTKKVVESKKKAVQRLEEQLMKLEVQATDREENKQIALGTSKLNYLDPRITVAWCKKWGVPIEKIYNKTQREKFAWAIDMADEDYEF
Procedure, shortened: (§1)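 Purified topoisomerase I was incubated with supercoiled DNA, and inhibition of relaxation by the enzyme was scored. Compounds were tested at concentrations ranging from 1 to 500 μM; an initial screen was run at 500 μM and active compounds were retested at lower concentrations.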

[2] = molecular target: T1, DNA topoisomerase 1 (Homo sapiens); experiment: Inhibition of DNA topoisomerase 1-mediated supercoiled Escherichia coli pBR322 DNA relaxation at 100 uM by UV transilluminator analysis; conditions: 500 uM; in the assay text read “500 uM” for “100 uM”; procedure, shortened: as §1
[3] = molecular target: T1, DNA topoisomerase 1 (Homo sapiens); experiment: Inhibition of DNA topoisomerase 1-mediated supercoiled Escherichia coli pBR322 DNA relaxation by UV transilluminator analysis; procedure, shortened: as §1
A549 = experiment: Cytotoxicity against human A549 cells after 3 days by MTT assay; format: functional, cell-based; conditions: Homo sapiens, A549, 72 h; read-out: IC50
LoVo = experiment: Cytotoxicity against human LoVo cells after 3 days by MTT assay; format: functional, cell-based; conditions: Homo sapiens, LoVo, 72 h; read-out: IC50
MDA-MB-435 = experiment: Cytotoxicity against human MDA-MB-435 cells after 3 days by MTT assay; format: functional, cell-based; conditions: Homo sapiens, MDA-MB-435, 72 h; read-out: IC50

In the case of Cc1ccc(S(=O)(=O)c2cc3c(c4nsnc24)C(=O)c2ccccc2C3=O)cc1, the inhibition [1] is reported as “Active”, the inhibition [2] is reported as “Active” and the inhibition [3] is reported as “Dose-dependent effect”. The IC50 (A549) was 500 nM, the IC50 (LoVo) was 43 µM and the IC50 (MDA-MB-435) was 25 µM.
